Assay results from ChEMBL document CHEMBL1914356, “Maslinic acid derivatives induce significant apoptosis in b16f10 murine melanoma cells” (2011).
The source made the active and inactive calls. The rule behind the calls is not given here.

Legend:
[1] = tested on: B16-F10; experiment: Induction of apoptosis in mouse B16F10 cells assessed as total apoptosis at 1 to 10 uM after 24 hrs using annexin V-FITC/propidium iodide staining by flow cytometry; format: functional, cell-based
Procedure, shortened: (§1)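 B16-F10 cells grown in DMEM with 4 mM L-glutamine, 1.5 g/L bicarbonate, 1 mM pyruvate, 4.5 g/L glucose, 10% FBS. Seeded at 300,000 cells/well in 6-well dishes, treated 24 h later with compound in DMSO. Vehicle and medium-only controls. Detached with EDTA-trypsin, PBS-washed, stained with annexin V-FITC and PI 15 min at room temperature in dark. Total apoptosis = early + late. Mean ± SD, two independent experiments.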

[2] = tested on: B16-F10; experiment: Induction of apoptosis in mouse B16F10 cells assessed as total apoptosis at 1 to 10 uM after 48 hrs using annexin V-FITC/propidium iodide staining by flow cytometry; format: functional, cell-based; procedure, shortened: as §1
[3] = tested on: B16-F10; experiment: Induction of apoptosis in mouse B16F10 cells assessed as early/late apoptotic cells at 30 uM after 24 hrs using annexin V-FITC/propidium iodide staining by flow cytometry; format: functional
Procedure, shortened: (§2)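 B16-F10 cells grown in DMEM with 4 mM L-glutamine, 1 mM pyruvate, 4.5 g/L glucose and 10% FBS. 300,000 cells/well were plated, then treated in DMSO after 24 h. Vehicle and medium-alone controls were included. Cells were detached with EDTA-trypsin, PBS-washed and set at 1 × 10^6 cells/mL in binding buffer. Annexin V-FITC/PI staining ran 15 min at room temperature in the dark, followed by flow cytometry within 1 h.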

[4] = tested on: B16-F10; experiment: Induction of apoptosis in mouse B16F10 cells assessed as total apoptosis at 20 uM after 24 hrs using annexin V-FITC/propidium iodide staining by flow cytometry; format: functional
Procedure, shortened: (§3)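 B16-F10 cells in DMEM/10% FBS were plated at 300,000 cells/well, then treated 24 h later, in duplicate, in DMSO at […] for 24 or 48 h. Vehicle and medium controls were included. Annexin V-FITC/PI staining ran 15 min at room temperature in the dark. Total apoptosis (early + late) was read by flow cytometry as mean ± SD from two independent experiments.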

[5] = tested on: B16-F10; experiment: Induction of apoptosis in mouse B16F10 cells assessed as total apoptosis at 1 uM after 24 hrs using annexin V-FITC/propidium iodide staining by flow cytometry; format: functional; procedure, shortened: as §1
[6] = tested on: B16-F10; experiment: Induction of apoptosis in mouse B16F10 cells assessed as total apoptosis at 20 uM after 48 hrs using annexin V-FITC/propidium iodide staining by flow cytometry; format: functional, cell-based; procedure, shortened: as §3
[7] = tested on: B16-F10; experiment: Induction of apoptosis in mouse B16F10 cells assessed as necrotic cells at 30 uM after 24 hrs using annexin V-FITC/propidium iodide staining by flow cytometry; format: functional; procedure, shortened: as §2

SMILES	Activity [1]	Activity [2]	Activity [3]	Activity [4]	Activity [5]	Activity [6]	Activity [7]
CC(=O)O[C@@H]1C[C@]2(C)[C@H]3CC=C4[C@@H]5CC(C)(C)CC[C@]5(C#N)CC[C@@]4(C)[C@]3(C)CC[C@H]2C(C)(C)[C@H]1OC(C)=O	Active	inactive	80%	70%	68.62%	Active	<10%
CC1(C)CC[C@]2(C(=O)OCc3ccccc3)CC[C@]3(C)C(=CC[C@@H]4[C@@]5(C)C[C@@H](O)[C@H](O)C(C)(C)[C@@H]5CC[C@]43C)[C@@H]2C1 [BENZYL MASLINATE]	Active	inactive	80%	> 70%	87.5%	Active	<10%
